Experimental findings from the M2OR odorant receptor database are described below.

Common to all, as to details: stereoisomer not certain
For one assay, the target named is T1, UniProt Q8VGL0.
T1 sequence (whole entry): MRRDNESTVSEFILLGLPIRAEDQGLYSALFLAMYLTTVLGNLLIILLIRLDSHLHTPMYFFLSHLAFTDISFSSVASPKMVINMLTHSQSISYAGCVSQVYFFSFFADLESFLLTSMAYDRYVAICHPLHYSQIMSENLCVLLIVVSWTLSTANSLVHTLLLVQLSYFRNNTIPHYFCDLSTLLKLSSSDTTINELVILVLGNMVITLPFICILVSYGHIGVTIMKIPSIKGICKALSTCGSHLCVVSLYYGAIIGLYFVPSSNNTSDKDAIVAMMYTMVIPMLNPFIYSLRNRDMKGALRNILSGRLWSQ
In a few lines: (§1)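 Transient luciferase assays in mammalian cell lines were common, though methods varied by source. The values come from published papers and their supplementary material, with extra details from the original authors when needed. Responsive refers to a measured signal the original authors judged statistically different from baseline, and non-responsive (inactive) to the remainder.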

In a further assay the target is T2, UniProt Q8VGU3.
T2 sequence (whole entry): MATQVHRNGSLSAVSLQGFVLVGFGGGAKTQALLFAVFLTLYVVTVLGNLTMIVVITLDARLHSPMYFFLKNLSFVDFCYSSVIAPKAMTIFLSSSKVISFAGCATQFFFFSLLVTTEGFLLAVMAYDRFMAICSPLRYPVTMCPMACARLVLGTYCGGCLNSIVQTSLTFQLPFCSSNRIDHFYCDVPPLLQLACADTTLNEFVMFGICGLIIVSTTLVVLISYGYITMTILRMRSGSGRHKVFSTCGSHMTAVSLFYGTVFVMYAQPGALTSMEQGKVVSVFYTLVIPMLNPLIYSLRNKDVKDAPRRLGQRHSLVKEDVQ
The gist of the method:
as §1

The target in the next assay is T3, UniProt Q8VGV7.
T3 sequence (whole entry): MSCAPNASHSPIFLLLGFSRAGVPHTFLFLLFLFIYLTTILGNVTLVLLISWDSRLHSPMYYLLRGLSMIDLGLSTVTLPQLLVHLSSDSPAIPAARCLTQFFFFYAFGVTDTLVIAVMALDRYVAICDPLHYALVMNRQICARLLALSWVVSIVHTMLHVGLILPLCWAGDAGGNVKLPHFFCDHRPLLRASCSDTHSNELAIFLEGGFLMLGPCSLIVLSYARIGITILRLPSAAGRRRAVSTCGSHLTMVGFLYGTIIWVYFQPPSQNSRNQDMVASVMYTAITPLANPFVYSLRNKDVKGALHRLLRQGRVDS
The gist of the method:
as §1

A further assay concerns the target T4, UniProt Q8VGX3.
T4 sequence (whole entry): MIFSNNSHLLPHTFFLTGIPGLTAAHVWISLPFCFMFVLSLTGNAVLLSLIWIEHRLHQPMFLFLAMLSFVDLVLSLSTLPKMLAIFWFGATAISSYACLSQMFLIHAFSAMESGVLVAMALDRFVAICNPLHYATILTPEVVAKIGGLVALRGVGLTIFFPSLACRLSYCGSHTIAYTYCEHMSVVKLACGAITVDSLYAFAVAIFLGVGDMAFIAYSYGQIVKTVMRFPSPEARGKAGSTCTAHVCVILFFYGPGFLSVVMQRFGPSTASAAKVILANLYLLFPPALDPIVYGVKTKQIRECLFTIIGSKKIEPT
In a few lines:
as §1

Another assay concerns the target T5, UniProt Q8VGX5.
T5 sequence (whole entry): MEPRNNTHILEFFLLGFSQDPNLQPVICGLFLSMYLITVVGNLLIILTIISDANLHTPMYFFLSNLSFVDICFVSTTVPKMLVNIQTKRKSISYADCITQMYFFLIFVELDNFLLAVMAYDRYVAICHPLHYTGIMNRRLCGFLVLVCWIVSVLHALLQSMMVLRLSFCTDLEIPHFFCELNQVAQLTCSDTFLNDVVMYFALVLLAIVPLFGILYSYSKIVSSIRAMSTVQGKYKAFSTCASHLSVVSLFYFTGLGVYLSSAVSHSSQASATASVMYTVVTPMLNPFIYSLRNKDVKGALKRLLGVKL
The gist of the method:
as §1

The target in the next assay is T6, UniProt Q8VGZ2.
T6 sequence (whole entry): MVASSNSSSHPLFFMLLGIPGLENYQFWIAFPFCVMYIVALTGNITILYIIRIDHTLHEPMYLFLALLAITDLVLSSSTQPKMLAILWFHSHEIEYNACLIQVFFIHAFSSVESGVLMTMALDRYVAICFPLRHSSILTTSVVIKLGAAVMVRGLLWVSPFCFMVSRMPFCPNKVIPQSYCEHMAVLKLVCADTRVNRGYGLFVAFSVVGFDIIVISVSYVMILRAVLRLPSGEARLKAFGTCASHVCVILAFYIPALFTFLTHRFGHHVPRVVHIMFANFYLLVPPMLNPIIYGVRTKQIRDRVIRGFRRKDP
The gist of the method: as §1

Another assay has as its target T7, UniProt Q8VGZ7.
T7 sequence (whole entry): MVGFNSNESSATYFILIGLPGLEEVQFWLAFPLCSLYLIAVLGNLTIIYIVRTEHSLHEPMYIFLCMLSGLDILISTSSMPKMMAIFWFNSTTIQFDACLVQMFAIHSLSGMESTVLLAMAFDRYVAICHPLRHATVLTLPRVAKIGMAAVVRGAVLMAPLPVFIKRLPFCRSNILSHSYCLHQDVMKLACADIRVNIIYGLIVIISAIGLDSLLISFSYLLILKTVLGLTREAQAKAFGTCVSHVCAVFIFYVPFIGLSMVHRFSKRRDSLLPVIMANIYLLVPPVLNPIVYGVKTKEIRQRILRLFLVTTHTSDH
In a few lines:
as §1

The next assay deals with T8, UniProt Q8VH16.
T8 sequence (whole entry): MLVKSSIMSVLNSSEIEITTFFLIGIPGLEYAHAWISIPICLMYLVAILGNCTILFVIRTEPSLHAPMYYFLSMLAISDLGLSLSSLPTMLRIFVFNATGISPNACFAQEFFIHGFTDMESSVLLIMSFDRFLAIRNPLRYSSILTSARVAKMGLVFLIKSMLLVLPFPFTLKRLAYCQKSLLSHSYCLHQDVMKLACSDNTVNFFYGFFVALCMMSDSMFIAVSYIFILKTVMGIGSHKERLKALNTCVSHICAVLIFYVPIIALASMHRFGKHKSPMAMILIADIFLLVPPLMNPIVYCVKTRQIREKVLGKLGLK
The gist of the method: as §1

Another assay has as its target T9, UniProt Q8VH20.
T9 sequence (whole entry): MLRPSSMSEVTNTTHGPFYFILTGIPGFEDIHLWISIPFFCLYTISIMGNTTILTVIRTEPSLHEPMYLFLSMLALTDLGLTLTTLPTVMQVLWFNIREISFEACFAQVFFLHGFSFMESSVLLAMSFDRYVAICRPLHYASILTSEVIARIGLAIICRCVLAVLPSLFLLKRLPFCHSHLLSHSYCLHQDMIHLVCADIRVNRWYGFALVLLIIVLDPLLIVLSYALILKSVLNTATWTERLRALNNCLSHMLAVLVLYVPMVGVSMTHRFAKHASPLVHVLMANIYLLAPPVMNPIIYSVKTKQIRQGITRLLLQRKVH
The gist of the method:
as §1

SMILES strings stand for the structures.
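Further: active if original authors judged signal statistically different from baseline.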

Take `Cc1ccc(OC(=O)Cc2ccccc2)cc1`: the “odorant receptor agonist call” value with UniProt Q8VGL0, with UniProt Q8VGU3, with UniProt Q8VGV7, in the assay with UniProt Q8VGX3, with UniProt Q8VGX5 and in the assay with UniProt Q8VGZ2 was “inactive” each time. For the same compound, the “odorant receptor agonist call” value with UniProt Q8VGZ7 and in the assay with UniProt Q8VH16 was “inactive” each time. The “odorant receptor agonist call” value in the assay with UniProt Q8VH20 was “active”.
